# Laboratory results reported in ChEMBL document CHEMBL1136457, “MexAB-OprM-specific efflux pump inhibitors in Pseudomonas aeruginosa. Part 1: discovery and early strategies for lead optimization” (2003).
# Experiments:
# Type in all cases: functional
# Pseudomonas aeruginosa [1] = test: Minimum Potentiation Concentration of EPI required to achieve an 8-fold reduction in antibiotic MIC of AZT against MexAB-OprM pump system in Pseudomonas aeruginosa with 10% horse serum
# Outline: (§1)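 Broth microdilution in Mueller–Hinton broth, P. aeruginosa PAM1723, starting inoculum 10^6 CFU/mL, 18 h at 37 °C; run with and without 10% horse serum. Aztreonam MIC read by visual growth; MPC8 taken as lowest inhibitor concentration giving 8-fold reduction of aztreonam MIC.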
# Pseudomonas aeruginosa [2] = test: Minimum Potentiation Concentration of EPI required to achieve an 8-fold reduction in antibiotic MIC of AZT against MexAB-OprM pump system in Pseudomonas aeruginosa without horse serum; outline: as §1
# [3] = Ratio of potentiation of aztreonam (AZT) with 10% horse serum to without serum
# Outline: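 Ratio of aztreonam MPC8 with 10% horse serum to MPC8 without serum, both from Mueller–Hinton broth microdilution against PAM1723 (10^6 CFU/mL, 18 h, 37 °C, visual growth read-out).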
# Pseudomonas aeruginosa [4] = test: Minimum Potentiation Concentration of EPI required to achieve an 8-fold reduction in antibiotic MIC of levofloxacin against MexABOprMover-expressing strain of Pseudomonas aeruginosa
# Outline: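 P. aeruginosa PAM1723 in Mueller–Hinton broth, broth microdilution per NCCLS M7-A4, starting inoculum 10^6 CFU/mL, inhibitor titrated with levofloxacin; 18 h at 37 °C. Levofloxacin MIC read at 70% growth inhibition by OD 595 nm. Value is the inhibitor concentration giving an 8-fold drop in levofloxacin MIC, measured without serum.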
Compound,MPC8 (Pseudomonas aeruginosa [1]),MPC8 (Pseudomonas aeruginosa [2]),Ratio [3],MPC8 (Pseudomonas aeruginosa [4])
O=C(Cc1ccccc1C(=O)O)Nc1cccc(/C=C/c2nc(-c3ccccc3)cs2)c1,40 µg/mL,1.25 µg/mL,32,
CC(C)c1csc(/C=C/c2cccc(NC(=O)C(O)c3ccccc3C(=O)O)c2)n1 (configuration not stated),40 µg/mL,2.5 µg/mL,16,
CC(C)c1csc(/C=C/c2ccnc(NC(=O)Cc3ccccc3C(=O)O)c2)n1,10 µg/mL,>10 µg/mL,,0.31 µg/mL
CCC(C)(C(N)=O)c1csc(/C=C/c2cccc(NC(=O)Cc3ccccc3C(=O)O)c2)n1 (configuration not stated),40 µg/mL,20 µg/mL,2,80 µg/mL
O=C(Cc1ccccc1C(=O)O)Nc1cccc(/C=C/c2nc(C(F)(F)C(F)(F)F)cs2)c1,80 µg/mL,2.5 µg/mL,32,
COC(C(=O)Nc1cccc(/C=C/c2nc(C(C)C)cs2)c1)c1ccccc1C(=O)O (configuration not stated),160 µg/mL,20 µg/mL,8,10 µg/mL
CC(C)c1csc(CCc2ccnc(NC(=O)Cc3ccccc3C(=O)O)c2)n1,10 µg/mL,5 µg/mL,2,2.5 µg/mL
CC(C)c1csc(/C=C/c2cccc(NC(=O)[C@H]3OC(C)(C)O[C@@H]3C(=O)O)c2)n1,20 µg/mL,5 µg/mL,4,
CC(C)(C)c1csc(/C=C/c2cccc(NC(=O)Cc3ncccc3C(=O)O)c2)n1,20 µg/mL,2.5 µg/mL,8,1.25 µg/mL
CC(C)c1csc(/C=C/c2cncc(NC(=O)Cc3ccccc3C(=O)O)c2)n1,10 µg/mL,5 µg/mL,2,2.5 µg/mL
CC(C)c1csc(COc2ccnc(NC(=O)Cc3ccccc3C(=O)O)c2)n1,5 µg/mL,2.5 µg/mL,2,
CC(C)c1csc(/C=C/c2cccc(NC(=O)Cc3ccccc3C(=O)O)c2)n1,10 µg/mL,<=0.63 ug ml-1,> 16,
CC(C)c1csc(/C=C/c2cccc(NC(=O)[C@@H]3OC(C)(C)O[C@H]3C(=O)O)c2)n1,40 µg/mL,20 µg/mL,2,
CC(C)(C)c1csc(/C=C/c2cccc(NC(=O)Cc3ccccc3C(=O)O)c2)n1,20 µg/mL,<=0.63 ug ml-1,> 32,0.63 µg/mL
CC(C)c1csc(/C=C/c2cccc(NC(=O)Cc3ccccc3C(=O)O)n2)n1,80 µg/mL,20 µg/mL,4,>80 µg/mL
